Columns and labels:
[1] = target: T1, Adenosine receptor A2a (Homo sapiens, UniProt P29274); assay: Displacement of [3H][…] from human adenosine A2A receptor expressed in human HeLa cells at 0.1 uM by liquid scintillation counting; type: cell-based
How it was run: (§1)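 Nonspecific binding was defined with 50 μM NECA. Filters were washed four times with ice-cold buffer, then counted by scintillation. Ki (Cheng–Prusoff) is mean ± SEM, n=3; % displacement at 0.1 μM is n=2.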

[2] = target: T2, Adenosine receptor A2b (Homo sapiens) (UniProt P29275); assay: Displacement of [3H]DPCPX from human adenosine A2B receptor expressed in HEK293 cells at 0.1 uM by liquid scintillation counting; type: cell-based
T2 sequence (whole entry): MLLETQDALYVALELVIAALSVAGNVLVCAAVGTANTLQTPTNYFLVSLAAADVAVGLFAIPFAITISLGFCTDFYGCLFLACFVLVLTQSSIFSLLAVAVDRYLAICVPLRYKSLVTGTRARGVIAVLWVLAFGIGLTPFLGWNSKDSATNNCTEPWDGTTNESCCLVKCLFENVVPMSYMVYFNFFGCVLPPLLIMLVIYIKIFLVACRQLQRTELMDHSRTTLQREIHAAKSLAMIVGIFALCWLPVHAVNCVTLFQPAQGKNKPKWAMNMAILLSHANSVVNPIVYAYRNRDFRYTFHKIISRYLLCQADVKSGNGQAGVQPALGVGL
How it was run: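 HEK-293 membranes (18 μg) were incubated with [3H]DPCPX (35 nM) at 25 °C for 30 min, with six concentrations from 0.1 nM to 1 μM. Nonspecific binding was defined with 400 μM NECA. Filters were washed six times with ice-cold buffer and counted by scintillation. Ki (Cheng–Prusoff) is mean ± SEM, n=3; % displacement at 0.1 μM is n=2.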

[3] = target: T3, Adenosine receptor A3 (Homo sapiens) (UniProt P0DMS8); assay: Displacement of [3H]NECA from human adenosine A3 receptor expressed in human HeLa cells at 0.1 uM by liquid scintillation counting; type: cell-based
T3 sequence (whole entry): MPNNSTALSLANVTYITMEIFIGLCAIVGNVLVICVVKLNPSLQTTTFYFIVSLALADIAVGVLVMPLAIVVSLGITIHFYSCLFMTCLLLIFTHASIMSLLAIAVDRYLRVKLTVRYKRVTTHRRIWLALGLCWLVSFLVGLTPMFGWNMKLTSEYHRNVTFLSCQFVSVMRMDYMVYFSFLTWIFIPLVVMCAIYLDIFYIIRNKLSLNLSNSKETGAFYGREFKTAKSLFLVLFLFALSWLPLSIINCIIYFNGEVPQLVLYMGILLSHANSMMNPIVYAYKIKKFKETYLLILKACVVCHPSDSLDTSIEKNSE
How it was run: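 HeLa membranes (90 μg) carrying hA3AR were incubated with [3H]NECA (30 nM) at 25 °C for 180 min, with six concentrations from 0.1 nM to 1 μM. Nonspecific binding was defined with 100 μM R-PIA. Filters were washed six times and counted by scintillation. Ki (Cheng–Prusoff) is mean ± SEM, n=3; % displacement at 0.1 μM is n=2.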

[4] = target: T1, Adenosine receptor A2a; assay: Displacement of [3H][…] from human adenosine A2A receptor expressed in human HeLa cells at 1 uM by liquid scintillation counting; type: cell-based
[5] = target: T2, Adenosine receptor A2b (Homo sapiens); assay: Displacement of [3H]DPCPX from human adenosine A2B receptor expressed in HEK293 cells at 1 uM by liquid scintillation counting; type: cell-based
[6] = target: T3, Adenosine receptor A3 (Homo sapiens); assay: Displacement of [3H]NECA from human adenosine A3 receptor expressed in human HeLa cells at 1 uM by liquid scintillation counting; type: cell-based
[7] = target: T4, Adenosine receptor A1 (Homo sapiens) (UniProt P30542); assay: Displacement of [3H]DPCPX from human adenosine A1 receptor expressed in CHO cells at 0.1 uM by liquid scintillation counting; type: cell-based
T4 sequence (whole entry): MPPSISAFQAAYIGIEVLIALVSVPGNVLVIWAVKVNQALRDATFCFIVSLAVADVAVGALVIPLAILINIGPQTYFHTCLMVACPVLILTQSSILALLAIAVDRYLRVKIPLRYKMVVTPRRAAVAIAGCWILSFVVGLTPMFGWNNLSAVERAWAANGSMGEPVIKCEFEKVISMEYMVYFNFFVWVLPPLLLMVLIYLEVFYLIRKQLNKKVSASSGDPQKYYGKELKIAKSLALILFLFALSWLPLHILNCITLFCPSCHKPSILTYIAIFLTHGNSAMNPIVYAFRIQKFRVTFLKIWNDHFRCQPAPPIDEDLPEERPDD
How it was run: (§2)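 Transfected CHO cell membranes (15 μg) were incubated with [3H]DPCPX at 25 °C for 60 min, with six test concentrations from 0.1 nM to 1 μM. Nonspecific binding was defined with 10 μM R-PIA. Filters were washed four times with ice-cold buffer before scintillation counting. Ki (Cheng–Prusoff) is mean ± SEM, n=3; % displacement at 0.1 μM is n=2.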

[8] = target: T5, Adenosine receptor A3 (Homo sapiens, UniProt P0DMS8); assay: Displacement of [3H]NECA from human adenosine A3 receptor expressed in human HeLa cells by liquid scintillation counting; type: cell-based; settings: read-out: Ki
T5 sequence (P0DMS8 whole entry): T3 sequence (whole entry)
How it was run: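 HeLa membranes (90 μg) carrying hA3AR were incubated with [3H]NECA (30 nM) at 25 °C for 180 min, with six concentrations from 0.1 nM to 1 μM. Nonspecific binding was defined with 100 μM R-PIA. Filters were washed six times and counted by scintillation.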

[9] = target: T3, Adenosine receptor A3 (Homo sapiens); assay: Antagonist activity at human adenosine A3 receptor expressed in human HeLa cells assessed as inhibition of forskolin-stimulated cAMP production by enzyme immunoassay; type: functional, cell-based
How it was run: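 Intact cells expressing hA3AR were stimulated with 10 μM forskolin, and receptor activation was induced with 0.1 μM NECA. Antagonist concentration-response curves were run against the NECA-induced cAMP decrease, with cAMP measured by enzyme immunoassay. K_B was derived from IC50, agonist concentration, agonist EC50 and curve slope. Data are mean ± SEM of two separate experiments.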

[10] = target: T6, Adenosine receptor A1 (Homo sapiens, UniProt P30542); assay: Displacement of [3H]DPCPX from human adenosine A1 receptor expressed in CHO cells by liquid scintillation counting; type: cell-based; how it was run: as §2
T6 sequence (P30542 whole entry): T4 sequence (whole entry)

[11] = target: T1, Adenosine receptor A2a; assay: Displacement of [3H][…] from human adenosine A2A receptor expressed in human HeLa cells by liquid scintillation counting; type: cell-based; how it was run: as §1

T1 sequence (P29274 whole entry): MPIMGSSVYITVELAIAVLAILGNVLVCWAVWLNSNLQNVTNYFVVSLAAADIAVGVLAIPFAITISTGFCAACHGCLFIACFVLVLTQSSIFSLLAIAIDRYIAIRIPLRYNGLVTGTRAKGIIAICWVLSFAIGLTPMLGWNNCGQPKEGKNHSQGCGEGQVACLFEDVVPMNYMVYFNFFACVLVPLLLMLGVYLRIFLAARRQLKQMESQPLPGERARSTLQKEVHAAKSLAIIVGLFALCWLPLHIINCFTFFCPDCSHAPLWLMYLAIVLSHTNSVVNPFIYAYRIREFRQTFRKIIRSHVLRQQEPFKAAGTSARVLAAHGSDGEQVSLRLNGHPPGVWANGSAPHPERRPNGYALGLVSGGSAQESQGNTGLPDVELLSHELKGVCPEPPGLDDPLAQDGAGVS

CCCC(=O)Nc1nc(-c2ccccc2)cc(-c2ccccc2)n1
inhibition [1]: 3%
inhibition [2]: 14%
inhibition [3]: 17%
inhibition [4]: 7%
inhibition [5]: 54%
inhibition [6]: 38%

CCC(=O)Nc1cc(-c2ccc(OC)cc2)nc(-c2ccc(OC)cc2)n1
inhibition [7]: 8%
inhibition [1]: 1%
inhibition [2]: 3%
Ki [8]: 3.6 nM
Kb [9]: 1.4 nM

CC(C)C(=O)Nc1nc(-c2ccccc2)cc(-c2ccccc2)n1
inhibition [4]: 44%
inhibition [5]: 79%
inhibition [6]: 45%

CC(C)(C)CC(=O)Nc1cc(-c2ccccc2)nc(-c2ccccc2)n1
inhibition [4]: 32%
inhibition [5]: 4%
inhibition [6]: 39%

O=C(Nc1nc(-c2ccccc2)cc(-c2ccccc2)n1)C1CCCC1
Ki [10]: 2.14 nM
Ki [11]: 196 nM
Ki [8]: 170 nM
inhibition [5]: 52%

COc1ccc(-c2cc(NC(C)=O)nc(-c3ccc(OC)cc3OC)n2)c(OC)c1
inhibition [7]: 1%
inhibition [1]: 6%
inhibition [2]: 2%
Ki [8]: 5.4 nM
Kb [9]: 3.85 nM

CCC(=O)Nc1cc(-c2ccc(Cl)cc2)nc(-c2ccc(Cl)cc2)n1
inhibition [7]: 16%
inhibition [1]: 20%
inhibition [2]: 3%
Ki [8]: 25.3 nM
Kb [9]: 3.88 nM

CC(=O)Nc1cc(-c2ccc(C)cc2)nc(-c2ccc(C)cc2)n1
inhibition [7]: 2%
inhibition [1]: 8%
inhibition [2]: 2%
Ki [8]: 4.4 nM
Kb [9]: 3.56 nM
